Reference: ChEMBL document CHEMBL1143106, “Synthesis, SAR, and antibacterial activity of novel oxazolidinone analogues possessing urea functionality” (2008)
≈ marks a conversion by molar mass, not a printed value.

Key:
Type in all cases: functional
[1] = tested on: Staphylococcus aureus; assay: Antimicrobial activity against Staphylococcus aureus
[2] = tested on: Enterococcus faecalis; assay: Antimicrobial activity against vancomycin-resistant Enterococcus faecalis NCTC-12201
[3] = tested on: Enterococcus faecium; assay: Antimicrobial activity against vancomycin-resistant Enterococcus faecium ATCC 12202
[4] = tested on: Staphylococcus aureus; assay: Antimicrobial activity against Staphylococcus aureus ATCC 29213
[5] = tested on: Enterococcus faecalis; assay: Antimicrobial activity against vancomycin-sensitive Enterococcus faecalis ATCC 29212
[6] = tested on: Staphylococcus aureus; assay: Antimicrobial activity against methicillin-resistant Staphylococcus aureus ATCC 33591
[7] = tested on: Enterococcus faecium; assay: Antimicrobial activity against vancomycin-resistant Enterococcus faecium ATCC 12202 infected in po dosed mouse
Summary of the method: (§1)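 Mice with systemic infection; dosing was oral (po line) or subcutaneous (sc line); ED50 reported in mg/kg.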

[8] = tested on: Enterococcus faecium; assay: Antimicrobial activity against vancomycin-resistant Enterococcus faecium ATCC 12202 infected in sc dosed mouse; summary of the method: as §1

| Structure (SMILES) | MIC [1] [mg/L] | MIC [2] [mg/L] | MIC [3] [mg/L] | MIC [4] [mg/L] | MIC [5] [mg/L] | MIC [6] [mg/L] | ED50 [7] [mg/kg] | ED50 [8] [mg/kg] |
| --- | --- | --- | --- | --- | --- | --- | --- | --- |
| COc1ccc(NC(=O)N2CCN(c3ccc(N4C[C@H](CNC(C)=O)OC4=O)cc3F)CC2)c(OC)c1 | 4 (≈ 7.76 µM) | 2 (≈ 3.88 µM) | 4 (≈ 7.76 µM) | 4 (≈ 7.76 µM) | 2 (≈ 3.88 µM) | 4 (≈ 7.76 µM) |  |  |
| COc1ccccc1NC(=O)N1CCN(c2ccc(N3C[C@H](CNC(C)=O)OC3=O)cc2F)CC1 | 2 (≈ 4.12 µM) | 2 (≈ 4.12 µM) | 2 (≈ 4.12 µM) | 2 (≈ 4.12 µM) | 2 (≈ 4.12 µM) | 2 (≈ 4.12 µM) | 9.1 |  |
| CC(=O)NC[C@H]1CN(c2ccc(N3CCN(C(=O)Nc4ccon4)CC3)c(F)c2)C(=O)O1 | 4 (≈ 8.96 µM) | 2 (≈ 4.48 µM) | 4 (≈ 8.96 µM) | 4 (≈ 8.96 µM) | 2 (≈ 4.48 µM) | 4 (≈ 8.96 µM) |  |  |
| CC(=O)NC[C@H]1CN(c2ccc(N3CCOCC3)c(F)c2)C(=O)O1 [LINEZOLID] |  |  | 2 (≈ 5.93 µM) |  |  |  | 3.91 |  |
| CC(=O)NC[C@H]1CN(c2ccc(N3CCN(C(N)=O)CC3)c(F)c2)C(=O)O1 | 2 (≈ 5.27 µM) | 2 (≈ 5.27 µM) | 2 (≈ 5.27 µM) | 4 (≈ 10.5 µM) | 2 (≈ 5.27 µM) | 2 (≈ 5.27 µM) | 13.8 |  |
| CC(=O)NC[C@H]1CN(c2ccc(N3CCN(C(=O)Nc4ccccc4)CC3)c(F)c2)C(=O)O1 | 2 (≈ 4.39 µM) | 2 (≈ 4.39 µM) | 2 (≈ 4.39 µM) | 4 (≈ 8.78 µM) | 2 (≈ 4.39 µM) | 4 (≈ 8.78 µM) | > 10 |  |
| CN[C@H](CC(C)C)C(=O)N[C@H]1C(=O)N[C@@H](CC(N)=O)C(=O)N[C@H]2C(=O)N[C@H]3C(=O)N[C@H](C(=O)N[C@H](C(=O)O)c4cc(O)cc(O)c4-c4cc3ccc4O)[C@H](O)c3ccc(c(Cl)c3)Oc3cc2cc(c3O[C@@H]2O[C@H](CO)[C@@H](O)[C@H](O)[C@H]2O[C@H]2C[C@](C)(N)[C@H](O)[C@H](C)O2)Oc2ccc(cc2Cl)[C@H]1O [VANCOMYCIN] |  | > 32 | > 32 |  | 2 (≈ 1.38 µM) |  |  | 3.93 |
| CC(=O)NC[C@H]1CN(c2ccc(N3CCN(C(=O)NC4CC4)CC3)c(F)c2)C(=O)O1 | 8 (≈ 19.1 µM) | 4 (≈ 9.54 µM) | 4 (≈ 9.54 µM) | 16 (≈ 38.1 µM) | 8 (≈ 19.1 µM) | 8 (≈ 19.1 µM) |  |  |
| CC(=O)NC[C@H]1CN(c2ccc(N3CCN(C(=O)Nc4nccs4)CC3)c(F)c2)C(=O)O1 | 2 (≈ 4.32 µM) | 1 (≈ 2.16 µM) | 1 (≈ 2.16 µM) | 2 (≈ 4.32 µM) | 1 (≈ 2.16 µM) | 2 (≈ 4.32 µM) | 18.4 |  |
| CC(=O)NC[C@H]1CN(c2ccc(N3CCN(C(=O)Nc4ccc(Cl)cc4Cl)CC3)c(F)c2)C(=O)O1 | 2 (≈ 3.81 µM) | 1 (≈ 1.91 µM) | 2 (≈ 3.81 µM) | 2 (≈ 3.81 µM) | 2 (≈ 3.81 µM) | 1 (≈ 1.91 µM) | > 10 |  |
| CC(=O)NC[C@H]1CN(c2ccc(N3CCN(C(=O)NCc4ccc(Cl)cc4)CC3)c(F)c2)C(=O)O1 | 4 (≈ 7.94 µM) | 2 (≈ 3.97 µM) | 4 (≈ 7.94 µM) | 4 (≈ 7.94 µM) | 4 (≈ 7.94 µM) | 4 (≈ 7.94 µM) |  |  |
| COc1ccc(CNC(=O)N2CCN(c3ccc(N4C[C@H](CNC(C)=O)OC4=O)cc3F)CC2)cc1 | 2 (≈ 4 µM) | 2 (≈ 4 µM) | 2 (≈ 4 µM) | 4 (≈ 8.01 µM) | 2 (≈ 4 µM) | 2 (≈ 4 µM) |  |  |
| CC(=O)NC[C@H]1CN(c2ccc(N3CCN(C(=O)Nc4ccccn4)CC3)c(F)c2)C(=O)O1 | 2 (≈ 4.38 µM) | 1 (≈ 2.19 µM) | 1 (≈ 2.19 µM) | 2 (≈ 4.38 µM) | 1 (≈ 2.19 µM) | 2 (≈ 4.38 µM) |  |  |
| CC(=O)NC[C@H]1CN(c2ccc(N3CCN(C(=O)NC4CCCCCC4)CC3)c(F)c2)C(=O)O1 | 4 (≈ 8.41 µM) | 2 (≈ 4.21 µM) | 4 (≈ 8.41 µM) | 4 (≈ 8.41 µM) | 4 (≈ 8.41 µM) | 4 (≈ 8.41 µM) |  |  |
| CC(=O)NC[C@H]1CN(c2ccc(N3CCN(C(=O)NC(C)=O)CC3)c(F)c2)C(=O)O1 | 8 (≈ 19 µM) | 4 (≈ 9.49 µM) | 4 (≈ 9.49 µM) | 16 (≈ 38 µM) | 8 (≈ 19 µM) | 8 (≈ 19 µM) |  |  |
| CC(=O)NC[C@H]1CN(c2ccc(N3CCN(C(=O)Nc4cccc(F)c4)CC3)c(F)c2)C(=O)O1 | 2 (≈ 4.22 µM) | 1 (≈ 2.11 µM) | 2 (≈ 4.22 µM) | 4 (≈ 8.45 µM) | 2 (≈ 4.22 µM) | 2 (≈ 4.22 µM) | 18.4 |  |
| CNC(=O)N1CCN(c2ccc(N3C[C@H](CNC(C)=O)OC3=O)cc2F)CC1 | 4 (≈ 10.2 µM) | 2 (≈ 5.08 µM) | 4 (≈ 10.2 µM) | 4 (≈ 10.2 µM) | 4 (≈ 10.2 µM) | 4 (≈ 10.2 µM) |  |  |
| CC(=O)NC[C@H]1CN(c2ccc(N3CCN(C(=O)NO)CC3)c(F)c2)C(=O)O1 | 2 (≈ 5.06 µM) | 2 (≈ 5.06 µM) | 2 (≈ 5.06 µM) | 4 (≈ 10.1 µM) | 4 (≈ 10.1 µM) | 4 (≈ 10.1 µM) |  |  |
| CC(=O)NC[C@H]1CN(c2ccc(N3CCN(C(=O)NC4CCCC4)CC3)c(F)c2)C(=O)O1 | 8 (≈ 17.9 µM) | 4 (≈ 8.94 µM) | 4 (≈ 8.94 µM) | 8 (≈ 17.9 µM) | 4 (≈ 8.94 µM) | 8 (≈ 17.9 µM) |  |  |
| CC(=O)NC[C@H]1CN(c2ccc(N3CCN(C(=O)Nc4ccccc4Cl)CC3)c(F)c2)C(=O)O1 | 2 (≈ 4.08 µM) | 2 (≈ 4.08 µM) | 2 (≈ 4.08 µM) | 4 (≈ 8.16 µM) | 2 (≈ 4.08 µM) | 2 (≈ 4.08 µM) |  |  |
| CC(=N)NC(=O)N1CCN(c2ccc(N3C[C@H](CNC(C)=O)OC3=O)cc2F)CC1 | 4 (≈ 9.51 µM) | 2 (≈ 4.76 µM) | 4 (≈ 9.51 µM) | 4 (≈ 9.51 µM) | 2 (≈ 4.76 µM) | 4 (≈ 9.51 µM) |  |  |
